According to ChEMBL document CHEMBL1154928, “SAR and optimization of thiazole analogs as potent stearoyl-CoA desaturase inhibitors” (Bioorg Med Chem Lett, 2010):
Active and inactive are the calls of the source. The calls are words filed in the database; no cut-off is given here.

Experiments:
Acyl-CoA desaturase 1 = target: T1, Acyl-CoA desaturase 1 (Rattus norvegicus, UniProt P07308); assay: Inhibition of SCD1 in Wistar rat liver microsome assessed as [3H]stearoyl-CoA to [3H]oleoyl-CoA conversion pretreated 1 hr before [3H]stearoyl-CoA addition measured after 60 mins by HPLC based scintillation assay; type: microsomes
T1 sequence (P07308 whole entry): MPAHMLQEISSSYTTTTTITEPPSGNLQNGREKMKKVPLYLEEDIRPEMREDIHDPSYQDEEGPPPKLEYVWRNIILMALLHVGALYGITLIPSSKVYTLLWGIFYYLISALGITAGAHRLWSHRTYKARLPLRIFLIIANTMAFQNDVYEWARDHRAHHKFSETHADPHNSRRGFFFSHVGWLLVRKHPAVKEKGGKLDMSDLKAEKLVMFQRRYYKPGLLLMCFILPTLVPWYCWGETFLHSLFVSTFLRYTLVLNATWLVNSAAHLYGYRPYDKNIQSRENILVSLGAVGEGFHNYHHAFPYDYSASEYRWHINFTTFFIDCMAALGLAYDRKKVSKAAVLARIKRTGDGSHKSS

[1] = Plasma concentration in C57BL/6 mouse at 10 mg/kg, po after 6 hrs; type: ADME, organism-based, C57BL6; design: dose 10 mg/kg, route oral
Procedure, shortened: (§1)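 Tissue distribution was measured in C57BL6 mice 6 h after a single 10 mg/kg oral dose. Compound levels were determined in liver, adipose tissue and plasma, and tissue-to-plasma ratios were calculated.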

Stearoyl-CoA desaturase = target: T2, Stearoyl-CoA desaturase (Homo sapiens, UniProt O00767); assay: Inhibition of SCD1 in human HepG2 cells assessed as [14C]stearic acid to [14C]oleic acid conversion pretreated 15 mins before [14C]stearic acid addition measured after 4 hrs by HPLC based scintillation assay; type: cell-based
T2 sequence (O00767 whole entry): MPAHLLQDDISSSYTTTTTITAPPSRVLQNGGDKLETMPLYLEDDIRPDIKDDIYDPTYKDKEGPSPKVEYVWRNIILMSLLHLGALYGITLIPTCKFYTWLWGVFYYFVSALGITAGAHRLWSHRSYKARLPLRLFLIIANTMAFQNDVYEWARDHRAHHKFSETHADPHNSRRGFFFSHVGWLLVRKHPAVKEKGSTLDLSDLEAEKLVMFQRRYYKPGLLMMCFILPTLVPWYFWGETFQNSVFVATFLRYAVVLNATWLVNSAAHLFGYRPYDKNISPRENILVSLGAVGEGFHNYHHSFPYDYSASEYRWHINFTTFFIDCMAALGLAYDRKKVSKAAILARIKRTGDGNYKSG

Mus musculus [2] = assay: Inhibition of SCD in C57BL/6 mouse liver assessed as [14C]stearic acid to [14C]oleic acid conversion at 1 mg/kg, po after 3 hrs by liver SCD activity index; type: functional; details: C57BL6, Liver
Procedure, shortened: (§2)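 In vivo SCD activity was measured in mice fed a high carbohydrate diet and dosed orally. At 3 h, [1-14C]-stearic acid tracer was given intravenously and its conversion to [1-14C]-oleic acid in liver lipids was followed. The SCD activity index is the 14C-oleic/14C-stearic acid ratio. Liver compound concentration was also measured, and the ED50 was derived from the dose-response.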

[3] = Plasma concentration in C57BL/6 mouse at 0.3 mg/kg, po dosed QD for 3 days and measured on day 3; type: ADME, organism-based, C57BL6; design: dose 0.3 mg/kg, route oral
Procedure, shortened: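 C57BL6 mice on a high fat diet were dosed orally once daily for 3 days at 0.3 mg/kg. Plasma was sampled on day 3 at the terminal 24 h post-dose point.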

Mus musculus [4] = assay: Inhibition of SCD in C57BL/6 mouse liver assessed as [14C]stearic acid to [14C]oleic acid conversion at 0.3 mg/kg, po after 3 hrs by liver SCD activity index; type: functional; details: C57BL6, Liver; procedure, shortened: as §2
Mus musculus [5] = assay: Inhibition of SCD in C57BL/6 mouse liver assessed as [14C]stearic acid to [14C]oleic acid conversion at 0.1 mg/kg, po after 3 hrs by liver SCD activity index; type: functional, organism-based; design: dose 0.1 mg/kg; details: C57BL6; procedure, shortened: as §2
Mus musculus [6] = assay: Antidiabetic activity in C57BL/6 mouse assessed as reduction in plasma glucose level at 0.2 mg/kg, po dosed QD for 4 weeks; type: functional, C57BL6; design: scale not given: the % may be the effect or the level left
[7] = Ratio of drug level in adipose tissue to plasma in C57BL/6 mouse at 10 mg/kg, po after 6 hrs; type: ADME, organism-based, C57BL6; design: dose 10 mg/kg, route oral; procedure, shortened: as §1
[8] = Drug level in C57BL/6 mouse liver at 1 mg/ kg, po after 3 hrs; type: ADME, organism-based, C57BL6; design: dose 1 mg/ kg, route oral; details: read-out: Drug uptake; procedure, shortened: as §2
[9] = Drug level in C57BL/6 mouse liver at 0.1 mg/ kg, po after 3 hrs; type: ADME, organism-based, C57BL6; design: dose 0.1 mg/ kg, route oral; details: read-out: Drug uptake; procedure, shortened: as §2
Mus musculus [10] = assay: Toxicity in C57BL/6 mouse assessed as partial eye closure at 0.2 mg/kg, po dosed QD for 7 days; type: organism-based, C57BL6; design: dose 0.2 mg/kg, route oral; details: in vivo, 168 h
Mus musculus [11] = assay: Antiobesity activity in C57BL/6 mouse assessed as reduction in high fat diet-induced body weight gain at 0.2 mg/kg, po dosed QD for 4 weeks relative to control; type: functional, C57BL6; design: scale not given: the % may be the effect or the level left
Mus musculus [12] = assay: Antidiabetic activity in C57BL/6 mouse assessed as reduction in insulin level at 0.2 mg/kg, po dosed QD for 4 weeks; type: functional, C57BL6; design: scale not given: the % may be the effect or the level left
Mus musculus [13] = assay: Toxicity in C57BL/6 mouse assessed as progressive alopecia at 0.2 mg/kg, po dosed QD for 7 days; type: organism-based, C57BL6; design: dose 0.2 mg/kg, route oral; details: in vivo, 168 h
[14] = AUC (0 to 24 hrs) in C57BL/6 mouse at 10 mg/kg, po; type: ADME, organism-based, C57BL6; design: time < 24 hr, dose 10 mg/kg, route oral; details: plasma
[15] = Drug level in C57BL/6 mouse blood at 1 mg/ kg, po after 3 hrs; type: ADME, organism-based, C57BL6; design: dose 1 mg/ kg, route oral; details: read-out: Drug uptake
[16] = Biodistribution in C57BL/6 mouse liver at 10 mg/kg, po after 6 hrs; type: ADME, organism-based, C57BL6; design: dose 10 mg/kg, route oral; details: read-out: Drug uptake; procedure, shortened: as §1
[17] = Biodistribution in C57BL/6 mouse skin at 10 mg/kg, po after 6 hrs; type: ADME, organism-based, C57BL6, Zone of skin; design: dose 10 mg/kg, route oral; details: read-out: Drug uptake
[18] = Oral bioavailability in C57BL/6 mouse at 10 mg/kg; type: ADME, organism-based, C57BL6; details: in vivo
[19] = Drug level in C57BL/6 mouse blood at 0.1 mg/ kg, po after 3 hrs; type: ADME, organism-based, C57BL6; design: dose 0.1 mg/ kg, route oral; details: read-out: Drug uptake
[20] = Ratio of drug level in liver to plasma in C57BL/6 mouse at 10 mg/kg, po after 6 hrs; type: ADME, organism-based, C57BL6; design: dose 10 mg/kg, route oral; procedure, shortened: as §1
Mus musculus [21] = assay: Inhibition of SCD in po dosed C57BL/6 mouse liver assessed as [14C]stearic acid to [14C]oleic acid conversion after 3 hrs by liver SCD activity index; type: functional; details: C57BL6, Liver; procedure, shortened: as §2
[22] = Drug level in C57BL/6 mouse blood at 0.3 mg/ kg, po after 3 hrs; type: ADME, organism-based, C57BL6; design: dose 0.3 mg/ kg, route oral; details: read-out: Drug uptake
[23] = Drug level in C57BL/6 mouse liver at 0.3 mg/ kg, po after 3 hrs; type: ADME, organism-based, C57BL6; design: dose 0.3 mg/ kg, route oral; details: read-out: Drug uptake; procedure, shortened: as §2
[24] = Biodistribution in C57BL/6 mouse adipose tissue at 10 mg/kg, po after 6 hrs; type: ADME, organism-based, C57BL6; design: dose 10 mg/kg, route oral; details: read-out: Drug uptake; procedure, shortened: as §1

OCc1nc(-c2cnc(N3CCC(Oc4ccccc4C(F)(F)F)CC3)s2)no1
IC50 (Acyl-CoA desaturase 1): 0.001 µM | concentration at 6 h [1]: 1100 nM | IC50 (Stearoyl-CoA desaturase): 0.001 µM | inhibition in vivo at 1 mg/kg (Mus musculus [2]): 89% | concentration at 72 h [3]: 180 nM | inhibition in vivo at 0.3 mg/kg (Mus musculus [4]): 45% | inhibition (Mus musculus [5]): inactive | Activity (Mus musculus [6]): 24% | Kp at 6 h [7]: 8 | concentration at 3 h [8]: 5700 nM | concentration at 3 h [9]: 600 nM | Activity (Mus musculus [10]): Toxic | Activity (Mus musculus [11]): 24% | Activity (Mus musculus [12]): 4% | Activity (Mus musculus [13]): Toxic | AUC(0-t) at 24 h [14]: 16.8 µM·h | concentration at 3 h [15]: 180 nM | concentration at 6 h [16]: 6700 nM | concentration at 6 h [17]: 1800 nM | bioavailability [18]: 48% | concentration at 3 h [19]: < 25 nM | Kp at 6 h [20]: 6 | ED50 (Mus musculus [21]): 0.3 mg/kg | concentration at 3 h [22]: < 25 nM | concentration at 3 h [23]: 1900 nM | concentration at 6 h [24]: 8900 nM

NC(=O)c1cnc(N2CC[C@@H](Oc3ccccc3C(F)(F)F)C2)s1
IC50 (Acyl-CoA desaturase 1): > 20 µM

NS(=O)(=O)c1cnc(N2CCC(Oc3ccccc3C(F)(F)F)CC2)s1
IC50 (Acyl-CoA desaturase 1): 0.041 µM | IC50 (Stearoyl-CoA desaturase): 1.02 µM

Cc1nnc(-c2cnc(N3CCC(Oc4ccccc4C(F)(F)F)CC3)s2)s1
IC50 (Acyl-CoA desaturase 1): 0.75 µM

FC(F)(F)c1ccccc1OC1CCN(c2ncc(-c3ncco3)s2)CC1
IC50 (Acyl-CoA desaturase 1): 0.014 µM | IC50 (Stearoyl-CoA desaturase): 0.055 µM

FC(F)(F)c1ccccc1OC1CCN(c2ncc(-c3nnco3)s2)CC1
IC50 (Acyl-CoA desaturase 1): 0.034 µM | IC50 (Stearoyl-CoA desaturase): 0.065 µM

NC(=O)c1nnc(N2CCC(Oc3ccccc3C(F)(F)F)CC2)[nH]1
IC50 (Acyl-CoA desaturase 1): 0.127 µM | IC50 (Stearoyl-CoA desaturase): 2.82 µM

O=C1CCCN1c1cnc(N2CCC(Oc3ccccc3C(F)(F)F)CC2)s1
IC50 (Acyl-CoA desaturase 1): 0.164 µM | IC50 (Stearoyl-CoA desaturase): 0.174 µM

NC(=O)c1cnc(N2CCC(Sc3ccccc3C(F)(F)F)CC2)s1
IC50 (Acyl-CoA desaturase 1): 0.004 µM | IC50 (Stearoyl-CoA desaturase): 0.024 µM

NC(=O)c1cnc(N2CCC(Oc3ccccc3C(F)(F)F)CC2)s1
IC50 (Acyl-CoA desaturase 1): 0.003 µM | IC50 (Stearoyl-CoA desaturase): 0.01 µM

NC(=O)c1csc(N2CCC(Oc3ccccc3C(F)(F)F)CC2)n1
IC50 (Acyl-CoA desaturase 1): 0.676 µM | IC50 (Stearoyl-CoA desaturase): 6.52 µM

NC(=O)c1cnc(N2CC[C@H](Oc3ccccc3C(F)(F)F)C2)s1
IC50 (Acyl-CoA desaturase 1): 0.012 µM | IC50 (Stearoyl-CoA desaturase): 0.084 µM

NC(=O)c1nc(N2CCC(Oc3ccccc3C(F)(F)F)CC2)no1
IC50 (Acyl-CoA desaturase 1): 1.63 µM

NC(=O)c1nnc(N2CCC(Oc3ccccc3C(F)(F)F)CC2)s1
IC50 (Acyl-CoA desaturase 1): 0.003 µM | IC50 (Stearoyl-CoA desaturase): 0.007 µM

NC(=O)c1cnc(N2CCN(C(=O)c3ccccc3C(F)(F)F)CC2)s1
IC50 (Acyl-CoA desaturase 1): 0.106 µM | IC50 (Stearoyl-CoA desaturase): 0.254 µM | Activity (Mus musculus [10]): Toxic | Activity (Mus musculus [13]): Toxic | ED50 (Mus musculus [21]): 3 mg/kg

Cc1nc(-c2cnc(N3CCC(Oc4ccccc4C(F)(F)F)CC3)s2)no1
IC50 (Acyl-CoA desaturase 1): 0.015 µM | IC50 (Stearoyl-CoA desaturase): 0.039 µM | AUC(0-t) at 24 h [14]: 3.5 µM·h | bioavailability [18]: 24%

NC(=O)c1nnc(N2CCC(Oc3ccccc3C(F)(F)F)CC2)o1
IC50 (Acyl-CoA desaturase 1): 0.083 µM | IC50 (Stearoyl-CoA desaturase): 0.199 µM

FC(F)(F)c1ccccc1OC1CCN(c2ncc(-c3ncon3)s2)CC1
IC50 (Acyl-CoA desaturase 1): 0.004 µM | IC50 (Stearoyl-CoA desaturase): 0.016 µM | AUC(0-t) at 24 h [14]: 2.9 µM·h | bioavailability [18]: 33%

NC(=O)Nc1cnc(N2CCC(Oc3ccccc3C(F)(F)F)CC2)s1
IC50 (Acyl-CoA desaturase 1): 0.15 µM

COC(=O)Nc1cnc(N2CCC(Oc3ccccc3C(F)(F)F)CC2)s1
IC50 (Acyl-CoA desaturase 1): 0.75 µM | IC50 (Stearoyl-CoA desaturase): 0.775 µM

NC(=O)c1cnc(N2CCN(Cc3ccccc3C(F)(F)F)CC2)s1
IC50 (Acyl-CoA desaturase 1): 0.076 µM | IC50 (Stearoyl-CoA desaturase): 0.153 µM

NC(=O)c1cc(N2CCC(Oc3ccccc3C(F)(F)F)CC2)no1
IC50 (Acyl-CoA desaturase 1): 0.008 µM | IC50 (Stearoyl-CoA desaturase): 0.014 µM

NC(=O)c1cnc(N2CCN(S(=O)(=O)c3ccccc3C(F)(F)F)CC2)s1
IC50 (Acyl-CoA desaturase 1): > 3 µM
